Assays:
G-361 = test: Antitumor activity against human G361 cells after 72 hrs by Calcein AM assay; assay type: functional, cell-based; conditions: G-361, 72 h
Outline: (§1)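 Cells grown in DMEM at 37 °C under 5% CO2. Compounds added after 12 h preincubation in 96-well plates, final 0.5-170 μM, with 0.6% final DMSO, then 72 h exposure. Viable cells stained with Calcein AM for 1 h and read at 485/538 nm. IC50 (concentration lethal to 50% of cells) taken from dose-response curves. Run in quadruplicate.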

B16 = test: Antitumor activity against mouse B16 cells after 72 hrs by Calcein AM assay; assay type: functional, cell-based; conditions: B16, 72 h; outline: as §1
Amaranthus = test: Cytokinin activity in Amaranthus cotyledons assessed as dark induction of betacyanin synthesis at 0.1 mmol/L relative to 6-Benzylaminopurine; assay type: functional
Outline: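 Dark induction of betacyanin in excised Amaranthus cotyledons. DMSO stock brought to 10^-3 M in water, diluted into assay medium (DMSO ≤0.2%). Tested over 10^-4 to 10^-8 M, five replicates per concentration, assay repeated at least three times. Response at the optimal concentration expressed relative to BAP at its optimum (set to 100).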

Triticum aestivum [1] = test: Cytokinin activity in wheat assessed as retention of chlorophyll in excised wheat leaves at 0.1 mmol/L relative to 6-Benzylaminopurine by senescence assay; assay type: functional
Outline: (§2)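 Senescence assay measuring chlorophyll retention in excised wheat leaves. DMSO stocks brought to 10^-3 M with water, then diluted in assay medium to a final DMSO of at most 0.2%. Concentrations 10^-4 to 10^-8 M, quintuplicate, repeated at least three times. Response at the optimal concentration normalised to BAP optimum = 100.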

Nicotiana tabacum [2] = test: Cytokinin activity in tobacco assessed as stimulation of callus growth at 0.1 mmol/L relative to 6-Benzylaminopurine; assay type: functional
Outline: (§3)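 Stimulation of tobacco callus growth. Compounds dissolved in DMSO, brought to 10^-3 M in water and diluted into medium (DMSO ≤0.2%). Range 10^-4 to 10^-8 M, five replicates per concentration, at least three independent repeats. Activity at the optimal concentration given relative to BAP's optimal response, taken as 100.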

HOS = test: Antitumor activity against human HOS cells after 72 hrs by Calcein AM assay; assay type: functional, cell-based; outline: as §1
K562 = test: Antitumor activity against human K562 cells after 72 hrs by Calcein AM assay; assay type: functional, cell-based; conditions: K562, 72 h; outline: as §1
[3] = Antitumor activity against human MCF cells after 72 hrs by Calcein AM assay; assay type: functional, cell-based; outline: as §1
CCRF-CEM = test: Antitumor activity against human CEM cells after 72 hrs by Calcein AM assay; assay type: functional, cell-based; outline: as §1
HL-60 = test: Antitumor activity against human HL60 cells after 72 hrs by Calcein AM assay; assay type: functional, cell-based; conditions: HL-60, 72 h; outline: as §1
Triticum aestivum [4] = test: Cytokinin activity in wheat assessed as retention of chlorophyll in excised wheat leaves at 0.1 umol/L relative to 6-Benzylaminopurine by senescence assay; assay type: functional; outline: as §2
Nicotiana tabacum [5] = test: Cytokinin activity in tobacco assessed as stimulation of callus growth at 1 umol/L relative to 6-Benzylaminopurine; assay type: functional; outline: as §3

Row | IC50 (G-361) [µM] | IC50 (B16) [µM] | IC50 (HOS) [µM] | IC50 (K562) [µM] | IC50 [3] [µM] | IC50 (CCRF-CEM) [µM] | IC50 (HL-60) [µM] | Compound | Activity (Amaranthus) [%] | Activity (Triticum aestivum [1]) [%] | Activity (Nicotiana tabacum [2]) [%] | Activity (Triticum aestivum [4]) [%] | Activity (Nicotiana tabacum [5]) [%]
1 | > 167 | > 167 | > 167 | 16.5 | > 167 | 1.9 | 15 | Cc1ccc(O)c(CNc2ncnc3c2ncn3[C@@H]2O[C@H](CO)[C@@H](O)[C@H]2O)c1 | 58 | 164 | 7 |  | 
2 |  |  |  |  |  |  |  | OC[C@H]1O[C@@H](n2cnc3c(NCc4ccc(O)c(O)c4)ncnc32)[C@H](O)[C@@H]1O | 8 |  |  | 17 | 4

— ChEMBL document CHEMBL1143049, “Preparation, biological activity and endogenous occurrence of N6-benzyladenosines” (Bioorg Med Chem, 2007)
